# Experimental data reported in ChEMBL document CHEMBL3085690, “Naturally occurring antimicrobial peptide OH-CATH30 selectively regulates the innate immune response to protect against sepsis” (J Med Chem, 2013).
# Activity calls are given as the source filed them. The calls are words filed in the database; no cut-off is given here. Peptide text beside a SMILES is read from it.
# What was measured:
# [1] = tested on: Mus musculus; experiment: Stimulation of innate immune response in Kunming mouse infected with Pseudomonas aeruginosa ATCC 27853 assessed as reduction of bacterial burden in peritoneal lavage by measuring survival rate at 10 mg/kg, ip administered 5 hrs before bacterial infection measured up to 7 days; assay type: functional, organism-based; parameters: dose 10 mg/kg
# In short: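 Peptide at 10 mg/kg ip was given 5 h before ip challenge with E. coli 25922 (2.5 × 10^8 CFU), P. aeruginosa 27853 (8 × 10^7 CFU) or S. aureus 25923 (2 × 10^8 CFU) per mouse. Viable bacteria were counted in peritoneal lavage collected in 2 mL of cold saline (n = 7, 6 and 8 respectively; unpaired t test). Survival was recorded for up to 7 days.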
# [2] = tested on: Mus musculus; experiment: Stimulation of innate immune response in neutropenic Kunming mouse infected with Pseudomonas aeruginosa ATCC 27853 assessed as reduction of bacterial burden in peritoneal lavage at 10 mg/kg, ip relative to control; assay type: functional; parameters: scale not given: the % may be the effect or the level left; details: route intraperitoneal
# In short: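 Mice were made neutropenic with cyclophosphamide ip, 150 mg/kg on day 0 and 100 mg/kg on day 3. Peptide was given ip at 10 mg/kg 5 h before ip bacterial infection on day 5 (n = 10). Viable bacteria in the peritoneal cavity were counted 8 h after inoculation, and groups were compared by unpaired t test.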
# [3] = tested on: PBMC; experiment: Increase of cytokine production in human PBMC by qRT-PCR analysis; assay type: functional, cell-based
# [4] = tested on: Mus musculus; experiment: Stimulation of innate immune response in Kunming mouse infected with Pseudomonas aeruginosa ATCC 27853 assessed as effect on IL-6 production in peritoneal lavage at 10 mg/kg, ip after 5 hrs by ELISA; assay type: functional, organism-based; parameters: dose 10 mg/kg
# [5] = tested on: Mus musculus; experiment: Stimulation of innate immune response in Kunming mouse infected with Pseudomonas aeruginosa ATCC 27853 assessed as effect on TNFalpha production in peritoneal lavage at 10 mg/kg, ip after 5 hrs by ELISA; assay type: functional, organism-based; parameters: dose 10 mg/kg
# [6] = tested on: Mus musculus; experiment: Stimulation of innate immune response in Kunming mouse assessed as increase of IL-1beta level in peritoneal lavage at 10 mg/kg, ip after 5 hrs; assay type: functional, organism-based; parameters: dose 10 mg/kg
# In short: (§1)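 Female Kunming mice (18−22 g) received a single ip injection of peptide at 10 mg/kg in sterile saline. Peritoneal lavage was collected in 2 mL of cold sterile saline 5 h later, and cytokines and chemokines were measured by ELISA. Data are mean ± SD from four mice, compared by unpaired t test.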
# [7] = Cytotoxicity against mouse BMDM at 5 to 20 ug/ml by MTT assay
# [8] = tested on: BMDM; experiment: Induction of CXCL1 mRNA up-regulation in mouse BMDM at 20 ug/ml after 3 hrs by qRT-PCR analysis; assay type: functional
# In short: (§2)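 Murine BMDMs stimulated with peptide, then target mRNA quantified by qRT-PCR. Expression normalized to GAPDH, with untreated cells set to 1.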
# [9] = tested on: Mus musculus; experiment: Stimulation of innate immune response in Kunming mouse assessed as protection against drug-resistant Pseudomonas aeruginosa-induced mortality by measuring survival rate at 10 mg/kg, ip administered 5 hrs before bacterial infection measured up to 7 days; assay type: functional; details: route intraperitoneal
# In short: (§3)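 Female Kunming mice (18−22 g) were dosed ip in sterile saline at 10 mg/kg, 5 h before ip challenge with clinical drug-resistant isolates: E. coli (n = 12), P. aeruginosa (n = 10) or S. aureus (n = 15). Survival was recorded for up to 7 days, with checks every 6 h and euthanasia by CO2 at the humane end point.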
# [10] = tested on: BMDM; experiment: Induction of CCL2 mRNA up-regulation in mouse BMDM at 20 ug/ml after 3 hrs by qRT-PCR analysis; assay type: functional; in short: as §2
# [11] = tested on: RAW264.7; experiment: Induction of phagocytic activity in mouse RAW264.7 cells using fluorescently labeled Escherichia coli up to 2 hrs by fluorescent assay; assay type: functional, cell-based
# [12] = tested on: BMDM; experiment: Induction of CCL3 mRNA up-regulation in mouse BMDM at 20 ug/ml after 3 hrs by qRT-PCR analysis; assay type: functional; in short: as §2
# [13] = tested on: Mus musculus; experiment: Stimulation of innate immune response in Kunming mouse assessed as protection against Pseudomonas aeruginosa ATCC 27853-induced mortality by measuring survival rate at 10 mg/kg, ip administered 5 hrs before bacterial infection measured up to 7 days; assay type: functional; details: route intraperitoneal
# In short: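 Female Kunming mice (18−22 g) received a single ip dose in sterile saline 5 h before ip challenge with P. aeruginosa 27853 (8 × 10^7 CFU/mouse; n = 8) or S. aureus 25923 (2 × 10^8 CFU/mouse; n = 10). Mice were checked every 6 h for up to 7 days, with a humane end point. Curves were compared by log-rank test.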
# [14] = biological target: MAP kinase p38 (Homo sapiens) (UniProt O15264+Q15759+Q16539+P53778); experiment: Activation of p38 kinase in mouse BMDM assessed as phosphorylation at 10 ug/ml by Western blotting; assay type: protein assay; details: TDE = time-dependent effect, target entry is the homologue from another species
# In short: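 BMDMs cultured in RPMI 1640 with 10% FCS and 20% L929-conditioned medium. Lysates separated by 10% SDS-PAGE, blotted to PVDF and blocked in 5% BSA. Probed for phospho-JNK/JNK or phospho-p38/p38, then HRP goat anti-rabbit IgG, chemiluminescence read-out.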
# [15] = tested on: Mus musculus; experiment: Stimulation of innate immune response in Kunming mouse assessed as protection against drug-resistant Staphylococcus aureus-induced mortality by measuring survival rate at 10 mg/kg, ip administered 5 hrs before bacterial infection measured up to 7 days; assay type: functional; details: route intraperitoneal; in short: as §3
# [16] = Increase of CXCL2 production in mouse BMDM after 6 hrs by ELISA in presence of p38 MAPK inhibitor SB-202190; assay type: functional
# [17] = tested on: Mus musculus; experiment: Stimulation of innate immune response in clodronate liposomes treated Kunming mouse monocytes depletion model assessed as increase of CXCL2 production in peritoneal lavage at 10 mg/kg, ip; assay type: functional, organism-based; parameters: dose 10 mg/kg
# [18] = tested on: Mus musculus; experiment: Stimulation of innate immune response in Kunming mouse assessed as increase of IL-6 level in peritoneal lavage at 10 mg/kg, ip after 5 hrs; assay type: functional, organism-based; parameters: dose 10 mg/kg; in short: as §1
# [19] = tested on: Mus musculus; experiment: Stimulation of innate immune response in ip dosed Kunming mouse assessed as protection against Escherichia coli ATCC 25922-induced mortality by measuring survival rate measured up to 7 days; assay type: functional, organism-based
# In short: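 Kunming mice were challenged ip with E. coli 25922 at 2.5 × 10^8 CFU/mouse (n = 10). A single ip dose of peptide, from 1 to 10 mg/kg in sterile saline, was given 5 h before infection. Survival was followed for up to 7 days and compared by log-rank test.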
# [20] = tested on: BMDM; experiment: Increase of CXCL1 protein level in mouse BMDM at 20 ug/ml after 18 hrs by ELISA; assay type: functional
# In short: (§4)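 Bone marrow-derived macrophages (RPMI 1640, 10% FCS, 20% L929-conditioned medium) stimulated with peptide for 18 h. Cytokines and chemokines in culture supernatant quantified by sandwich ELISA. Mean ± SD from three independent experiments, unpaired t test.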
# [21] = tested on: BMDM; experiment: Increase of IL-1Ra protein level in mouse BMDM at 20 ug/ml after 18 hrs by ELISA; assay type: functional; in short: as §4
# [22] = Induction of IL-1Ra mRNA up-regulation in mouse BMDM at 20 ug/ml after 3 hrs by qRT-PCR analysis relative to control; assay type: functional; in short: as §2
# [23] = Increase of IL-10 protein level in mouse BMDM at 10 ug/ml after 18 hrs by ELISA; assay type: functional; in short: as §4
smiles,measurement,setting,value
CC[C@H](C)[C@H](NC(=O)[C@@H](NC(=O)[C@H](CCCNC(=N)N)NC(=O)[C@@H]1CCCN1C(=O)[C@H](CCCCN)NC(=O)[C@H](CCCCN)NC(=O)[C@H](Cc1ccccc1)NC(=O)[C@H](Cc1ccccc1)NC(=O)[C@H](CCCCN)NC(=O)[C@H](CCCCN)NC(=O)[C@H](C)NC(=O)[C@H](CCCNC(=N)N)NC(=O)[C@H](CCCCN)NC(=O)[C@H](CCCCN)NC(=O)[C@@H](NC(=O)[C@H](CO)NC(=O)[C@H](CC(N)=O)NC(=O)[C@H](CCCCN)NC(=O)[C@H](CC(C)C)NC(=O)[C@H](CCCCN)NC(=O)[C@H](CCCCN)NC(=O)[C@H](Cc1ccccc1)NC(=O)[C@H](Cc1ccccc1)NC(=O)[C@@H](N)CCCCN)C(C)C)C(C)C)C(=O)NCC(=O)N[C@H](C(=O)N[C@@H](CO)C(=O)N[C@H](C(=O)N1CCC[C@H]1C(=O)N[C@@H](Cc1ccccc1)C(=O)O)[C@@H](C)CC)C(C)C (H-KFFKKLKNSVKKRAKKFFKKPRVIGVSIPF-OH),Activity,[1],Active
same,Activity,[2],40%
same,Activity,[3],Active
same,Activity,[4],inactive
same,Activity,[5],inactive
same,Activity,[6],inactive
same,Activity,[7],Non-toxic
same,Activity,[8],Active
same,survival at 10 mg/kg,[9],95%
same,Activity,[10],Active
same,Activity,[11],inactive
same,Activity,[12],Active
same,survival at 10 mg/kg,[13],> 85%
same,Activity,[14],tde
same,survival at 10 mg/kg,[15],63%
same,Activity,[16],464.9 pg/mL
same,Activity,[17],inactive
same,Activity,[18],inactive
same,Activity,[19],Dose-dependent effect
same,Activity,[20],Active
same,Activity,[21],Active
same,fold change (FC),[22],25
same,Activity,[23],156 pg/mL
